Our source for the delta pCa50 and maximal force change values is PubChem BioAssay AID602231 (The Scripps Research Institute Molecular Screening Center, 2012).

Structures are written as SMILES. Calls of active or inactive are those of the source.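 The calls were made as follows: active = calcium level giving half maximal force raised by at least 10% versus DMSO, meaning delta pCa50 at or below about -0.041; inactive = the rest.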

This experiment is described as follows: pCa50 shift in permeabilized muscle fibers – porcine papillary fibers, force transducer, mechanism study for cardiac RTF sensitizer project (AID 602231). The note with it: Permeabilized pig cardiac fiber, Ca2+-tension pCa50 shift, at 10 µM; delta pCa50: stronger effect = higher value; maximal force change: measured here: effect on maximal fiber tension. The essentials: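 Material: Skinned porcine cardiac papillary muscle fibers; medium: pH 7.0 buffer with Mg-ATP and EGTA; also added: free Ca2+ series, pCa 8.0–4.5; measured by: fiber tension measured by force transducer; evaluation: pCa50 shift versus DMSO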

For `Cc1cccn2c(=O)c(/C=C3\SC(=S)N(CC(C)C)C3=O)c(NCCCOC(C)C)nc12`, the delta pCa50 was -0.003 (inactive) and the maximal force change was -9.9%.
On the same counts, the results for `CCOC(=O)c1sc(N)c(C#N)c1COC(=O)CNC(=O)c1cc(OC)c(OC)c(OC)c1` are -0.039 (inactive) and 3.3%.
The like results for `CCOC(=O)c1cc2n(c1N)-c1ccccc1C2=O` were, in that order, 0.01 (inactive) and 2.13%.
On the same counts, the results for `Cc1ccc(/C=C2\Oc3c(ccc(O)c3CN3CCN(CCO)CC3)C2=O)cc1` are -0.027 (inactive) and -0.5%.
